# Source: PubChem
# Compounds with a hit are over-represented: about 2.8% of the library has one in this group of screens.
# Measles CPE – compounds protecting cells from measles virus cytopathic effect, primary screen, measles RdRp inhibitor project, single point, MLSMR library, absorbance. hit rate 1.5% among 140,000. Measles virus-infected cells, CPE protection. protection (pct of control), % at 4 µM; in the data active = protection mostly above about 24%, no sharp cut-off; inactive = mostly below about 26%
# NPY-Y2 PAM-ag – NPY-Y2 potentiators or agonists, primary screen, cell-based; cells expressing NPY-Y2, potentiator/agonist read-out; activation, % at 3.6 µM; hit rate 0.45% among 220,000; in the data active = activation above about 27%;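 note: cells stimulated with NPY near EC25 plus isoproterenol at EC100; 0% = vehicle plus submaximal agonist and 100% = vehicle plus saturating agonist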
# Target sequence (P49146 whole entry, looked up): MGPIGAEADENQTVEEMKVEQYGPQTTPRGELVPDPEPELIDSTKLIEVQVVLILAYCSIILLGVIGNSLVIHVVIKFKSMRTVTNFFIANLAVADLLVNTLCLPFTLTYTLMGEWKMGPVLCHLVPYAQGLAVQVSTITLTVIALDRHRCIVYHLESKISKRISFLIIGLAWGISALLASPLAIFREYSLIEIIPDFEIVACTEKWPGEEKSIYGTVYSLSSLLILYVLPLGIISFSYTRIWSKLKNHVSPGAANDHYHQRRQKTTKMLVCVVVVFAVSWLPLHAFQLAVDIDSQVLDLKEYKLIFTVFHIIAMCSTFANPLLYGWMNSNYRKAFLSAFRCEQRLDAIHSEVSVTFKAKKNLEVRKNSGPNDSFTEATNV
# NPY-Y1 PAM-ag – NPY-Y1 receptor potentiators or agonists, primary screen, cell-based; NPY-Y1 expressing cells, potentiator/agonist activation; Neuropeptide Y receptor type 1 (Homo sapiens), P25929; activation, % at 3.6 µM; AID 1304, 2008; hit rate 0.37% among 220,000; in the data active = activation above about 33%, passing the limit was not always enough;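 note: cells stimulated with NPY at EC10 then isoproterenol at EC100; 0% = low agonist plus stimulus and 100% = saturating agonist plus stimulus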
# NPY-Y2 antag – NPY-Y2 receptor antagonists, primary screen, cell-based. inhibition, % at 2.7 µM. NPY-Y2 expressing cells, antagonist mode. hit rate 0.99% among 140,000; in the data active = inhibition above about 17%;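 note: 0% = vehicle with agonist challenge and 100% = reference antagonist with challenge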
# Rad51 HR inh – human RAD51 strand exchange inhibitors, primary screen, biochemical, fluorescence | DNA repair protein RAD51 homolog 1 (Homo sapiens), Q06609 | hit rate 0.085% among 200,000 | AID 1385, 2008 | hRad51 DNA strand exchange, fluorescence dequenching | inhibition, % at 10 µM;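 active = inhibition above 40% at the single screening dose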;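 note: 0% = DMSO control wells and 100% = blanks with heterologous ssDNA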
#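 Test system: preformed human Rad51 ssDNA filaments; also added: Donor/quencher-labelled 47-bp dsDNA substrate; doses: 10 µM final, single point; times: 37 °C 15-min filament assembly, 30-min compound preincubation, 15-min exchange; detection: FRET fluorescence dequenching, excitation 485 nm, emission 520 nm; read-out basis: Fluorescence-based percent inhibition, control- and blank-normalised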
# NPY-Y1 antag – NPY-Y1 receptor antagonists, primary screen, cell-based | Neuropeptide Y receptor type 1 (Homo sapiens), P25929 | HEK293-CNG Y1 cells, membrane potential fluorescence; NPY at EC95, then isoproterenol | inhibition, % at 3.6 µM | hit rate 1% among 200,000 | AID 1040, 2008;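 active = inhibition above the campaign mean inhibition of all tested compounds plus 3 SD, cut at about 20% in these data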;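 note: 0% = DMSO wells given NPY plus isoproterenol and 100% = isoproterenol alone without NPY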
#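 Test system: HEK293 cells co-expressing NPY Y1 receptor and cyclic-nucleotide gated channel; Also added: NPY (25 nM), isoproterenol (1 µM), Ro 20-1724 (25 µM); Compound dosing: one concentration, 3.6 µM, in 0.4% DMSO; Timing: dye 3 h, compound 60 min room temperature, stimulation 45 min; Technique: Membrane-potential fluorescent dye readout.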
# NPY-Y1 confirm – NPY-Y1 potentiators or agonists, confirmation, cell-based; hit rate 20% among 280; activation, % at 3.6 µM; shares compounds with NPY-Y1 PAM-ag; cell-based NPY-Y1 potentiator/agonist assay; in the data active = activation above about 45%;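 note: cells challenged with NPY at its EC10 plus isoproterenol stimulus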
# NPY-Y2 counter – NPY-Y2 potentiators or agonists, counter-screen for NPY-Y1 potentiator project, cell-based, fluorescence; shares compounds with NPY-Y1 PAM-ag; HEK293-CNG cells, membrane-potential fluorescence (FLIPR), 1536-well; activation, % at 3.6 µM; hit rate 20% among 280; in the data active = activation above about 33%
# NPY-Y1 agonist – NPY-Y1 direct agonists without NPY, confirmation, counter-screen for NPY-Y1 potentiator project, cell-based, fluorescence; HEK293 Y1-CNGC, membrane potential fluorescence, agonist mode; hit rate 50% among 280; activation, % at 3.6 µM; shares compounds with NPY-Y1 PAM-ag; AID 1697, 2009;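 active = percent activation above the mean of DMSO-only control wells plus 3 SD of those wells, cut at about 18% in these data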;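 note: cells challenged with isoproterenol plus Ro 20-1724 with no NPY in test wells; Y1 agonism lowers isoproterenol-driven cAMP and reduces probe fluorescence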
# NPY-Y2 agonist – NPY-Y2 direct agonists without NPY, counter-screen for NPY-Y1 potentiator project, cell-based, fluorescence | shares compounds with NPY-Y1 PAM-ag | HEK293 Y2-CNGC, membrane potential fluorescence, agonist mode | activation, % at 3.6 µM | hit rate 67% among 280;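 active = activation above the solvent-only control wells' mean plus 3 SD, cut at about 11% in these data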;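 note: 0% = DMSO with isoproterenol and 100% = 40 nM NPY maximal response; agonism lowers cAMP so well fluorescence drops in active wells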
# CNGC inh 2 – CNGC cAMP sensor activity inhibitors, counter-screen for NPY-Y1 potentiator/agonist project, cell-based, HEK293-CNG parental, membrane potential fluorescence, Y1 set. hit rate 42% among 280. shares compounds with NPY-Y1 PAM-ag. isoproterenol cAMP. inhibition, % at 3.6 µM;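 active = inhibition above the mean of stimulated solvent-only control wells plus 3 SD, cut at about 22% in these data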;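 note: 0% = isoproterenol-stimulated DMSO wells and 100% = unstimulated DMSO wells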
# * hit, by the source's call; . = no result given.
SMILES,Measles CPE,NPY-Y2 PAM-ag,NPY-Y1 PAM-ag,NPY-Y2 antag,Rad51 HR inh,NPY-Y1 antag,NPY-Y1 confirm,NPY-Y2 counter,NPY-Y1 agonist,NPY-Y2 agonist,CNGC inh 2
Cc1nc(C)c(-c2csc(Nc3cccnc3)n2)s1,2,26,40*,-7,-7,-16,51*,41*,53*,52*,41*
COc1ccc(NC(=O)c2ccc3c(c2)NC(=O)CO3)cc1OC,.,5,13,.,-8,2,.,.,.,.,.
COCCNC(=O)CC(=O)N/N=C/c1ccc(C(=O)OC)cc1,.,-2,10,.,8,-7,.,.,.,.,.
CC(C)(C)c1ccc(Oc2ccc(N)cn2)cc1,.,39,49*,.,6,.,41,40*,20*,40*,34*
CN(CCO)c1ccc(-c2nn(C)c(=O)c3ccccc23)cc1[N+](=O)[O-],.,8,-8,.,-6,.,.,.,.,.,.
O=C(CN1C(=O)NC(c2ccccc2)(c2ccccc2)C1=O)c1c[nH]c2ccccc12,.,28,40*,.,0,-8,36,28,34*,21*,29*
Cc1ccc(N=C2SC(C(=O)NCCc3ccccc3)CC(=O)N2C)cc1C (centres undefined),.,2,20,.,9,-1,.,.,.,.,.
CCCC(=O)Nc1ccc(NC(=O)CCc2ccccc2)cn1,21,17,52*,3,7,-5,-1,1,-8,6,3
CCN(CC)S(=O)(=O)c1cc(NC(=O)Cn2ncc(Cl)c(Cl)c2=O)ccc1C,.,32,44*,.,-4,.,36,19,22*,18*,27*
COc1ccccc1/C=C/C=N/n1c(C)nnc1C,.,-3,-4,.,-28,2,.,.,.,.,.
COc1cc2c(cc1NC(=O)C(C)OC(=O)C1CC(=O)N(Cc3ccco3)C1)oc1ccccc12 (centres undefined),19,6,124*,-3,0,-10,6,8,12,16*,15
O=C(NC(=S)N1CCN(c2ccc([N+](=O)[O-])cc2)CC1)c1ccccc1F,5,8,-25,0,.,-2,.,.,.,.,.
CN1C(=O)c2ccccc2Sc2ccc(NC(=O)N3CCCC3)cc21,6,0,-21,3,0,7,.,.,.,.,.
Cc1ccccc1-n1nc(CSc2nc3ccccc3[nH]2)c(-c2ccccc2)c1N,6,11,-2,8,-4,12,.,.,.,.,.
Oc1ccccc1Cn1c(-c2ccccc2O)nc2ccccc21,8,31,39*,-7,-6,-12,32,25,27*,26*,20
Cc1ccc(S(=O)(=O)N(C)C)cc1NC(=S)NC(=O)C12CC3CC(CC(C3)C1)C2,19,3,3,9,19,-2,.,.,.,.,.
c1ccc2c(c1)oc1c(Nc3ccc4c(c3)OCO4)ncnc12,2,-11,-11,5,5,4,.,.,.,.,.
